From PubChem BioAssay
The source made the active and inactive calls.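 The calls were made as follows, unless noted: active = Her2 level under about 52% in both replicate screens, with viability over 70% of control (limit read from the data); inconclusive = Her2 under the limit in one screen only, or viability under 70%; inactive = Her2 level above the set limit.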

Key:
[1] = reducers of endogenous Her2 protein level, primary screen, SKBR3 breast tumor cells, AlphaScreen, ATP viability (AID 461); conditions: 18-24 h, measured here: SKBR3 viability, ATP luminescence, at 10 µM;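 as to Her2 level: lower value means less Her2 protein in the cells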;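 as to viability: percent of carrier control wells set as 100% viability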
[2] = biological target: Receptor tyrosine-protein kinase erbB-2 (Homo sapiens) (UniProt P04626); experiment: as above; conditions: 18-24 h, at 10 µM, stronger effect = lower value
[3] = SK-BR-3 cell growth inhibitors, pilot screen, 24 h, human (AID 572;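 active = viability at or below 10% of carrier control in both of two separate runs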;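 also: compound exposure lasted between 18 and 24 h rather than exactly 24 h; 100% = carrier-treated control wells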); conditions: SK-BR-3 viability, CellTiter-Glo luminescence, at 10 µM, stronger effect = lower value
[4] = HUVEC growth inhibition – cell-based, human, primary screen (AID 575;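 active = viability at or below 30% in both replicate assays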;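 also: 100% = median of untreated cell wells with 0.1% DMSO on each plate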); conditions: HUVEC proliferation, CellTiter-Glo luminescence, 72 h; at 10 µM; stronger effect = lower value
In short: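 Test system: HUVEC primary cells. Quantity: 1250 endothelial cells in each well. Dosing: single-point 10 µM, DMSO 0.1% final. Incubation: 72 h treatment at 37 °C. Measured by: CTG luminescence. Control set: DMSO cell controls and MePR drug controls. Plate: collagen-coated 384-well format.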

[5] = growth inhibitors of H69AR lung tumor, primary screen, human, duplicate replicates (AID 580;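 active = viability at or under a set limit in both replicates, limit being median viability minus 3 SD, cut at about 48% in these data, passing the limit was not always enough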;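 also: 100% = mean luminescence of untreated wells and 0% = no signal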); conditions: H69AR lung tumor cells viability, ATP luminescence, 72 h; at 10 µM; stronger effect = lower value
[6] = reversal of MRP1-mediated doxorubicin resistance, pilot screen, H69AR cells, doxorubicin co-treatment (AID 601;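 active = viability loss from added drug above about 55%, and viability with drug at most 40%, in both replicates, limit read from the data, passing the limit was not always enough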); conditions: CellTiter-Glo, 72 h, at 10 µM; for differential viability (reversal): stronger effect = higher value
[7] = 384-well plate pilot, post-Golgi transport modulator project, inhibition of yeast transport mutant growth (AID 636; in the data active = inhibition above about 31%); conditions: absorbance 615 nm, about 18 h, stronger effect = higher value
[8] = growth suppression of yeast trafficking mutant, preliminary HTS, modulators of trafficking downstream of Golgi apparatus project, 1536-format plate, OD 615 nm (AID 637; in the data active = inhibition above about 30%); conditions: yeast transport mutant growth, absorbance 615 nm, 18 h; stronger effect = higher value
[9] = H69AR cells + 2 uM doxorubicin, measured here: viability with 2 uM doxorubicin, stronger effect = lower value
[10] = H69AR cells, compound alone cytotoxicity

Sequence of Receptor tyrosine-protein kinase erbB-2 (Homo sapiens) (P04626 whole entry, looked up): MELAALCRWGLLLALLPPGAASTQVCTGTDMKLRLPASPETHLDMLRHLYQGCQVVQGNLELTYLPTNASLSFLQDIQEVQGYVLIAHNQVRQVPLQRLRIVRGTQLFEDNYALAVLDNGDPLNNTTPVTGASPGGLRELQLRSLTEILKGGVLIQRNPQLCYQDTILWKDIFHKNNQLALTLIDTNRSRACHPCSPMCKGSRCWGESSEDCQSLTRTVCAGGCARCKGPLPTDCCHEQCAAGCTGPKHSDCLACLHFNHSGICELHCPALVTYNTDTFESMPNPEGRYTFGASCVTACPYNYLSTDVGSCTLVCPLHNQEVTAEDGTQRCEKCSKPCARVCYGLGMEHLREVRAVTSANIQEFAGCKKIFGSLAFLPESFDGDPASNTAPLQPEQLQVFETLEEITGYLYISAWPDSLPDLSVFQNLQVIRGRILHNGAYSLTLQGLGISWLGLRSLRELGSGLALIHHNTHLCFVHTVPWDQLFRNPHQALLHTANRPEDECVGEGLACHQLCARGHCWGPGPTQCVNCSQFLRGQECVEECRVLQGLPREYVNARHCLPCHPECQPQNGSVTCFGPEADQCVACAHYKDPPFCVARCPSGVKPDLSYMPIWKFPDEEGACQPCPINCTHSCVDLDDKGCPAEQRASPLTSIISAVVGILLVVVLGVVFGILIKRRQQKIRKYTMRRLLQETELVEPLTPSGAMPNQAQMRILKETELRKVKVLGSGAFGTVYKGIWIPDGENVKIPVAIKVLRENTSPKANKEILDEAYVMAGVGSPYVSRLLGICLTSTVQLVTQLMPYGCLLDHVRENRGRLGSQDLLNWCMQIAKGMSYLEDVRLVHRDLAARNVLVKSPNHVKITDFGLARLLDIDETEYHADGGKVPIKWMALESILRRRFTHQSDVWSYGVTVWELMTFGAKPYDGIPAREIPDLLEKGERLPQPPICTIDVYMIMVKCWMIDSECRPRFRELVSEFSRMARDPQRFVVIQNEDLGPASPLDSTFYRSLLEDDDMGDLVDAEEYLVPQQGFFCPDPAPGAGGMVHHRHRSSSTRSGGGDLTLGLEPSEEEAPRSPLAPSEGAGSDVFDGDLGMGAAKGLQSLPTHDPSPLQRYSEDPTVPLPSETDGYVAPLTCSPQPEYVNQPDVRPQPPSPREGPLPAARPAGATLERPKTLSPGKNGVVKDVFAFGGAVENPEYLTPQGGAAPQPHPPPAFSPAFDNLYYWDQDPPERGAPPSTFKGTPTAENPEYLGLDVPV

Compound | viability [1] | Her2 level [2] | viability [3] | viability [4] | viability [5] | differential viability (reversal) ([6]; H69AR cells + 2 uM doxorubicin) | viability [6, 9] | viability [6, 10] | inhibition [7] | inhibition [8]
O=C(NCCc1ccccc1)C1CCN(S(=O)(=O)N2CCC3(CC2)OCCO3)CC1 | 102% | 88.5% (inactive) | 102% (inactive) | 88.5% (inactive) | 99.3% (inactive) | 10.9% (inactive) | 88.4% | 99.3% | -2.37% (inactive) | 0.16% (inactive)
O=C(NCCc1ccccn1)c1ccc(COc2ccccc2)o1 | 80% | 100% (inactive) | 80% (inactive) | 103% (inactive) | 102% (inactive) | 6.97% (inactive) | 95.3% | 102% | -2.99% (inactive) | 0.33% (inactive)
COc1ccccc1-c1cc(C(=O)NCCCn2ccnc2)no1 | 82% | 80% (inactive) | 82% (inactive) | 88.5% (inactive) | 97.4% (inactive) | 14.3% (inactive) | 83.1% | 97.4% | -7.03% (inactive) | -2.17% (inactive)
O=c1cc(COn2nnc3ccc(C(F)(F)F)cc32)nc2sccn12 | 89.5% | 91.5% (inactive) | 89.5% (inactive) | 104% (inactive) | 85.7% (inactive) | -19.7% (inactive) | 105% | 85.7% | -1.71% (inactive) | 0.63% (inactive)
Cc1ccc(NC(=O)CSc2nnc(-c3cnccn3)n2Cc2ccco2)cc1C | 80.5% | 93% (inactive) | 80.5% (inactive) | 80.6% (inactive) | 104% (inactive) | 6.65% (inactive) | 97.5% | 104% | -1.82% (inactive) | -7.67% (inactive)
O=C(O)CCc1ccc(-c2ccc(Br)cc2)n1CC(=O)O | 102% | 102% (inactive) | 102% (inactive) | 91.9% (inactive) | 101% (inactive) | 2.92% (inactive) | 98% | 101% | -0.51% (inactive) | -3.67% (inactive)
Cc1ccc(C)c(N(CC(=O)NCc2ccco2)C(=O)CCC(=O)Nc2ccccn2)c1 | 93% | 92% (inactive) | 93% (inactive) | 81.8% (inactive) | 68.6% (inactive) | -5.34% (inactive) | 74% | 68.6% | -3.25% (inactive) | -1.43% (inactive)
Cn1c(C(=O)NCC2CCCO2)cc2c(=O)[nH]c3ccccc3c21 (stereo not given) | 81% | 98% (inactive) | 81% (inactive) | 108% (inactive) | 88.4% (inactive) | 4.57% (inactive) | 83.8% | 88.4% | -4.67% (inactive) | -7.05% (inactive)
Cc1ccccc1NC(=O)C1CC(=O)N(c2ccccc2F)C1 (stereo not given) | 91.5% | 81% (inactive) | 91.5% (inactive) | 102% (inactive) | 100% (inactive) | 18.3% (inactive) | 82.1% | 100% | -8.65% (inactive) | 6.89% (inactive)
Cc1ccc(C(C)C)c(OCCn2c(=O)oc3ccccc32)c1 | 89% | 133% (inactive) | 89% (inactive) | 87.9% (inactive) | 95.8% (inactive) | 13.5% (inactive) | 82.3% | 95.8% | 0.79% (inactive) | -3.83% (inactive)
CCN(CC)c1ccc2cc(NC(=O)CCC(=O)O)c(=O)oc2c1 | 89% | 99% (inactive) | 89% (inactive) | 81.1% (inactive) | 95.7% (inactive) | -12.2% (inactive) | 108% | 95.7% | -2.13% (inactive) | -5.32% (inactive)
NC(=O)c1cccc(S(=O)(=O)N2CCCCC2)c1 | 99% | 96% (inactive) | 99% (inactive) | 96.9% (inactive) | 106% (inactive) | 9.71% (inactive) | 96.5% | 106% | -7.84% (inactive) | 2.62% (inactive)
Brc1ccc(-c2csc(/N=C/N3CCOCC3)n2)cc1 | 113% | 100% (inactive) | 113% (inactive) | 85% (inactive) | 97.6% (inactive) | 5.1% (inactive) | 92.5% | 97.6% | -4.4% (inactive) | -7.1% (inactive)
Cn1c(=O)c2c([nH]c(=O)n2C)n(C)c1=O | 104% | 84.5% (inactive) | 104% (inactive) | 88.7% (inactive) | 90.2% (inactive) | -5.03% (inactive) | 95.3% | 90.2% | -2.21% (inactive) | 7.21% (inactive)
O=C(CSc1nnc(-c2c[nH]c3ccccc23)o1)N(Cc1ccccc1)c1ccc(F)cc1 | 100% | 102% (inactive) | 100% (inactive) | 65.9% (inactive) | 82.4% (inactive) | -14.3% (inactive) | 96.6% | 82.4% | 2.53% (inactive) | 7.7% (inactive)
CCOC(=O)CN1CC23C=CC(O2)C(C(=O)NC2CCCC2)C3C1=O (stereo not given) | 86.5% | 84% (inactive) | 86.5% (inactive) | 106% (inactive) | 98.2% (inactive) | 10.6% (inactive) | 87.6% | 98.2% | -0.64% (inactive) | 4.33% (inactive)
O=S1(=O)CC(N2CCCCC2)C(N2CCCCC2)C1 (stereo not given) | 104% | 91.5% (inactive) | 104% (inactive) | 108% (inactive) | 95.3% (inactive) | 16.9% (inactive) | 78.3% | 95.3% | -2.99% (inactive) | 1.27% (inactive)
O=C(CSCc1cccc(F)c1)N1CCN(c2ccccc2)CC1 | 92% | 93.5% (inactive) | 92% (inactive) | 91% (inactive) | 101% (inactive) | 5.28% (inactive) | 96% | 101% | -5% (inactive) | -4.67% (inactive)
CCCCC(=O)NCCc1ccc(S(N)(=O)=O)cc1 | 104% | 104% (inactive) | 104% (inactive) | 95.4% (inactive) | 97.1% (inactive) | 9.4% (inactive) | 87.7% | 97.1% | -2.16% (inactive) | 2.62% (inactive)
CC(C)(C)OC(=O)N1CC(O)CC1C(=O)OCC(=O)c1ccc(Cl)cc1 (stereo not given) | 95% | 91% (inactive) | 95% (inactive) | 109% (inactive) | 84% (inactive) | -6.24% (inactive) | 90.3% | 84% | -5.68% (inactive) | 11.5% (inactive)
O=C1C(Cl)=C(N2CCOCC2)C(=O)N1CCc1ccccc1 | 104% | 84% (inactive) | 104% (inactive) | 89.3% (inactive) | 71.3% (inactive) | 0.02% (inactive) | 71.3% | 71.3% | -6.27% (inactive) | -1.11% (inactive)
COc1ccccc1-n1c(C)nnc1SCC(N)=O | 127% | 113% (inactive) | 127% (inactive) | 101% (inactive) | 91.6% (inactive) | 13.9% (inactive) | 77.7% | 91.6% | -5.33% (inactive) | -0.65% (inactive)
CCCN1C2=C(C(=O)CCC2)C(c2ccc(O)c(Br)c2)C2=C1CCCC2=O | 96% | 85.5% (inactive) | 96% (inactive) | 96.8% (inactive) | 91.8% (inactive) | -1.01% (inactive) | 92.8% | 91.8% | -7.11% (inactive) | 2% (inactive)
Cc1cc(C)c(C)c(OCC(=O)NCC2CCCO2)c1 (stereo not given) | 85% | 85.5% (inactive) | 85% (inactive) | 102% (inactive) | 100% (inactive) | 8.32% (inactive) | 91.9% | 100% | -3.38% (inactive) | 0.16% (inactive)
O=C(O)CCCC(=O)Nc1nc(-c2ccc(F)cc2)cs1 | 97.5% | 75.5% (inactive) | 97.5% (inactive) | 83.3% (inactive) | 96.5% (inactive) | 4.08% (inactive) | 92.4% | 96.5% | -3.95% (inactive) | -4.5% (inactive)
COc1ccc(S(=O)(=O)n2nc(OC(=O)c3ccc(C)cc3)cc2N)cc1 | 92.5% | 72% (inactive) | 92.5% (inactive) | 91.6% (inactive) | 97.7% (inactive) | -7.45% (inactive) | 105% | 97.7% | -4.47% (inactive) | -5.67% (inactive)
N#CCCCN1C(=O)C(O)(CC(=O)c2ccc3c(c2)OCCO3)c2ccccc21 (stereo not given) | 100% | 93.5% (inactive) | 100% (inactive) | 89.5% (inactive) | 85.3% (inactive) | 6.12% (inactive) | 79.2% | 85.3% | -2.89% (inactive) | -9.03% (inactive)
CCC(C)n1[nH]c(=O)c2c(C)cc(C)nc21 (stereo not given) | 97.5% | 91.5% (inactive) | 97.5% (inactive) | 95.8% (inactive) | 98.8% (inactive) | 9.86% (inactive) | 88.9% | 98.8% | -5.26% (inactive) | -1.64% (inactive)
